For data set [1], the system named is bleomycin-induced dermal fibrosis. In words: Bleomycin-induced dermal fibrosis in mice. The data set is classed as in vivo, mouse.
The subject of another data set is CTGF gene expression. As to the kind of experiment: qPCR for LPA-stimulated expression of CTGF in primary dermal fibroblasts. The following applies: for Effect on CTGF gene expression: then LPA 1 h, primary human dermal fibroblasts. The data set is classed as cell-based, human. For orientation: Quantitative PCR measures a nucleic acid by following its amplification.

The subject of data set [2] is Rho/MRTF/SRF-mediated gene transcription (SRE.L). As to the kind of experiment: Gα12-stimulated SRE.L luciferase reporter assay in PC3 cells. It counts as cell-based. The note with it: for IC50: Homo sapiens, PC-3, read-out: SRE.L IC50; for SRE.L activity: Table 2 sidechain SAR, PC3 cells. In short, it runs like this: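 PC-3 cells plated at 20,000/well in DMEM with 10% FBS. Next day they were lipofected with 56 ng SRE.L luciferase reporter plus 2 ng/well Gα12 Q231L or pcDNA. After 4 h, medium was switched to 0.5% FBS DMEM, and compound or DMSO was added overnight. Viability was then read by WST-1 (450 nm), and cells were lysed for luciferase. Mean of n = 3.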

A short description of data set [3]: Pharmacokinetic studies in mice. It counts as in vivo, female CD-1 mice. The following applies: mouse, IV. A digest of the protocol: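 Female CD-1 mice were dosed iv and/or po, with compound in 15% DMSO/15% PEG-400/70% PBS (v/v). Blood (50 μL) was sampled at 0.5, 2, 4 and 7 h, and plasma was frozen at -80 °C. Plasma levels were measured by a validated LC–MS/MS method. Parameters were derived non-compartmentally.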

Data set [4] concerns Rho/MRTF/SRF-mediated gene transcription (SRE.L). In words: Gα12-stimulated SRE.L luciferase reporter assay in HEK293T cells. The data set is classed as cell-based. The following applies: for SRE.L activity: Figure 4, HEK293T cells, analogs with modified thioether.
The nature of data set [5]: Cytotoxicity in the SRE.L assay determined by CellTiter-Fluor. The data set is classed as cell-based. The note with it: human, cells of the SRE.L assay.
The subject of a further data set is cells of the SRE.L assay. Described as above. The data set is classed as cell-based.
Data set [6] concerns bleomycin-induced dermal fibrosis. The note with it: mice; cited from earlier work.
The subject of data set [7] is bleomycin-induced lung fibrosis. The note with it: mice, dose of 300 mg/kg; cited from earlier work.
For data set [8], the system named is Rho/MRTF/SRF-mediated gene transcription (SRE.L). As to the kind of experiment: SRE.L luciferase reporter assay, cell line not stated. The following applies: for SRE.L activity: Figure 3, heterocycle and carboxylic acid replacements. The data set is classed as cell-based. In short, it runs like this: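 Gα12-stimulated SRE.L luciferase reporter in transiently transfected PC-3 or HEK293T cells. PC-3 format: 20,000 cells/well in 10% FBS/DMEM, next day co-transfected with SRE.L luciferase reporter plus Gα12 Q231L or empty pcDNA (Lipofectamine 2000). After 4 h, switched to 0.5% FBS/DMEM with test compound or DMSO overnight. WST-1 viability read at 450 nm, then lysis and luciferase read.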

Here are results for 18 molecules from paper PMC6590913 (Journal of medicinal chemistry, 2019).

Each structure is given as a SMILES string.

In the case of `O=C(O)CCSc1nnc(-c2ccc(Cl)cc2Cl)o1` [8j, 3-((5-(2,4-dichlorophenyl)-1,3,4-oxadiazol-2-yl)thio)propanoic acid], the “Bleomycin-induced fibrotic effects (dermal thickness and hydroxyproline content) vs bleomycin/vehicle control” value in data set [1] (10 mg/kg PO, 14 days) is listed as “significant effects”. Moreover, in data set [1] (0.1, 1 and 10 mg/kg/day by oral gavage, 14 days), the “Bleomycin-induced fibrotic effects (dermal thickness and hydroxyproline content)” value was “dose-dependently reduce”. For the same molecule, the “Effect on CTGF gene expression” value with CTGF gene expression (48 h pre-treatment) is on record as “neither 8j nor 19f had any significant effect”; with CTGF gene expression (72 h pre-treatment), “dose-dependently reduced CTGF gene expression”.

Broadly, the IC50 is the concentration needed to halve the response being measured. Regarding `O=C(O)CSc1nnc(-c2ccc(Cl)cc2Cl)o1` [8p], in [2], the half-inhibitory concentration (IC50) was above 100000 nM and the “SRE.L activity” value is given as “activity was completely lost”.

For the molecule `O=C(O)CCCSc1nnc(-c2ccc(Cl)cc2Cl)o1` [8q, 4-((5-(2,4-dichlorophenyl)-1,3,4-oxadiazol-2-yl)thio)butanoic acid], in data set [3], the “clearance rate relative to 8j” value was around 3 fold.

Regarding `O=C(O)CCCCSc1nnc(-c2ccc(Cl)cc2Cl)o1` [8r, 5-((5-(2,4-dichlorophenyl)-1,3,4-oxadiazol-2-yl)thio)pentanoic acid], the IC50 in [2] amounted to 43 nM.

Regarding `O=C(O)CCCSc1nnc(-c2ccc(Br)cc2Cl)o1` [8x, 4-((5-(4-bromo-2-chlorophenyl)-1,3,4-oxadiazole-2-yl)thio)butanoic acid], the “Improvement in SRE.L activity relative to 8q” value in data set [4] (4-Cl replaced by 4-Br) was 10 fold.

Take `O=C(O)CCCSc1nnc(-c2ccc(C3CC3)cc2Cl)o1` [19f, 4-((5-(2-chloro-4-cyclopropylphenyl)-1,3,4-oxadiazol-2-yl)thio)butanoic acid]: the Bleomycin-induced dermal fibrosis result in data set [1] (3 and 10 mg/kg PO, both doses, 14 days) is on record as “significantly reduced bleomycin-induced dermal fibrosis”. For the same molecule, the “In vivo potency relative to 8j” value in data set [1] (bleomycin-induced dermal fibrosis) is on record as “at least 3 fold”. For the same molecule, the half-maximal inhibitory concentration (IC50) in data set [2] was found to be 0.0012 nM. The “Effect on CTGF gene expression” value in the data set with CTGF gene expression (48 h pre-treatment) was “neither 8j nor 19f had any significant effect”; in the data set on CTGF gene expression (72 h pre-treatment), “dose-dependently reduced CTGF gene expression”. Further, the “Potency on CTGF gene expression relative to 8j” value in the data set on CTGF gene expression (72 h pre-treatment) was ~ 100 x. Further, the “Improvement in SRE.L potency relative to 8s” value in data set [4] (Me replaced by c-Pr) was found to be 100 fold.

In turn, `COC(=O)c1ccc2c(c1)NC(=O)/C2=C(\Nc1ccc(N(C)C(=O)CN2CCN(C)CC2)cc1)c1ccccc1` [Nintedanib] returned an IC50 in data set [5] below 30 µM. Moreover, the “Cytotoxicity” value with cells of the SRE.L assay (at 10 uM) was “some cytotoxicity”. Besides, the “Cytotoxicity in the CTGF assay” value in the data set on CTGF gene expression (at 10^−5 M) is reported as “cytotoxic”. Also, the “CTGF expression, % of DMSO control” value in the data set on CTGF gene expression (at 10^−6 M) is recorded as 45 % of DMSO control. Besides, the “Minimum dose effective at preventing bleomycin-induced dermal thickness” value in data set [6] is reported as 30 mg/kg/day.

Regarding `Cc1ccc(=O)n(-c2ccccc2)c1` [Pirfenidone, reference compound], the “Concentration above which cytotoxic” value with cells of the SRE.L assay (CellTiter-Fluor) was above 100 µM. In addition, the “Effect on bleomycin-induced lung fibrosis” value in [7] was “attenuate bleomycin-induced lung fibrosis”. Also, the “CTGF expression, % control” value with CTGF gene expression (at 10^−5 M) is on record as 91 % control. In addition, the IC50 in data set [8] (read-out: SRE.L assay IC50) was above 100 µM.

For `CCOC(=O)CCSc1nnc(-c2ccc(Cl)cc2Cl)o1` [compound 6, Ethyl 3-((5-(2,4-dichlorophenyl)-1,3,4-oxadiazol-2-yl)thio)propanoate], the “SRE.L activity” value in data set [2] is given as “maintained activity”.

In the case of `CNC(=O)CCSc1nnc(-c2ccc(Cl)cc2Cl)o1` [compound 9, 3-((5-(2,4-dichlorophenyl)-1,3,4-oxadiazol-2-yl)thio)-N-methylpropanamide], in data set [2], the 50% inhibitory concentration (IC50) was above 100000 nM and the “SRE.L activity” value is “unsuccessful”.

Turning to `O=C(O)CCCOc1nnc(-c2ccc(Cl)cc2Cl)o1` [compound 11, 4-((5-(2,4-dichlorophenyl)-1,3,4-oxadiazol-2-yl)oxy)butanoic acid], the “SRE.L activity” value in data set [4] is recorded as “almost complete loss in activity”.

On to `O=C(O)CSCc1nnc(-c2ccc(Cl)cc2Cl)o1` [compound 13, 2-(((5-(2,4-dichlorophenyl)-1,3,4-oxadiazol-2-yl)methyl)thio)acetic acid], for which, in [4], the “SRE.L activity” value is given as “almost complete loss in activity”.

For the molecule `O=C(O)CCCS(=O)(=O)c1nnc(-c2ccc(Cl)cc2Cl)o1` [compound 21, 4-((5-(2,4-dichlorophenyl)-1,3,4-oxadiazol-2-yl)sulfonyl)butanoic acid], the “SRE.L activity” value in data set [4] is “activity was lost”.

For `O=C(O)CCSc1nnc(-c2cccnc2)o1` [compound 22], the “SRE.L activity” value in [8] is “complete loss in activity”.

Take `O=C(O)CCSc1nnc(-c2ccncc2)o1` [compound 23]: the “SRE.L activity” value in data set [8] was “complete loss in activity”.

Regarding `Cc1occc1-c1nnc(SCCC(=O)O)o1` [compound 24], in [8], the “SRE.L activity” value is recorded as “complete loss in activity”.

In the case of `c1ccc(-c2nnc(SCCC3OCCCO3)o2)cc1` [compound 28], in data set [8], the “SRE.L activity” value is reported as “abolished activity”.

As to `O=C(O)CCCc1nnc(-c2ccc(Cl)cc2Cl)o1` [compound 29], in data set [4], the “SRE.L activity” value is reported as “almost complete loss in activity”.
